Assay results published in ChEMBL document CHEMBL2086252, “Syntheses and evaluation of anticonvulsant activity of novel branched alkyl carbamates” (J Med Chem, 2012).
Activity calls are given as the source filed them. No cut-off for these calls is given here.

Columns and labels:
Rattus norvegicus [1] = assay: Neurotoxicity in pilocarpine-induced status epilepticus Sprague-Dawley albino rat model assessed as minimal motor impairment at 100 mg/kg, ip after 1 hr by rotarod test; format: toxicity, organism-based; set-up: dose 100 mg/kg, route intraperitoneal; settings: in vivo
Rattus norvegicus [2] = assay: Neurotoxicity in pilocarpine-induced status epilepticus Sprague-Dawley albino rat model assessed as minimal motor impairment at 300 mg/kg, ip after 0.25 hr by rotarod test; format: toxicity, organism-based; set-up: dose 300 mg/kg, route intraperitoneal; settings: in vivo
In short: (§1)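 Rat pilocarpine status epilepticus model: test carbamate given at 0 or 30 min after the first observed Racine stage 3 motor seizure, which marks SE onset. Neurotoxicity was scored within the same model.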

Rattus norvegicus [3] = assay: Neurotoxicity in pilocarpine-induced status epilepticus Sprague-Dawley albino rat model assessed as minimal motor impairment at 100 mg/kg, ip after 0.25 hr by rotarod test; format: toxicity, organism-based; set-up: dose 100 mg/kg, route intraperitoneal; settings: in vivo
Rattus norvegicus [4] = assay: Anticonvulsant activity in Sprague-Dawley albino rat assessed as protection against pilocarpine-induced status epilepticus at 130 mg/kg, ip administered 0 and 30 mins after status epilepticus onset
Mus musculus [5] = assay: Anticonvulsant activity in albino CF1 mouse assessed as protection against maximal electroshock-induced seizures at 30 mg/kg, ip after 0.5 hrs; format: functional, organism-based; set-up: dose 30 mg/kg
In short: (§2)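 Mice dosed ip at 30, 100 or 300 mg/kg, then tested 0.5 h and 4 h after administration in the MES or scMet test. Protection was recorded as animals protected over animals tested. Neurotoxicity was recorded as motor impairment or sedation, as animals affected over animals tested.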

Mus musculus [6] = assay: Anticonvulsant activity in albino CF1 mouse assessed as protection against maximal electroshock-induced seizures at 30 mg/kg, ip after 4 hrs; format: functional, organism-based; set-up: dose 30 mg/kg; in short: as §2
Mus musculus [7] = assay: Anticonvulsant activity in albino CF1 mouse assessed as protection against maximal electroshock-induced seizures at 300 mg/kg, ip after 0.5 hrs; format: functional, organism-based; set-up: dose 300 mg/kg; in short: as §2
Rattus norvegicus [8] = assay: Neurotoxicity in pilocarpine-induced status epilepticus Sprague-Dawley albino rat model assessed as minimal motor impairment at 300 mg/kg, ip after 2 hrs by rotarod test; format: toxicity, organism-based; set-up: dose 300 mg/kg, route intraperitoneal; settings: in vivo; in short: as §1
Rattus norvegicus [9] = assay: Neurotoxicity in pilocarpine-induced status epilepticus Sprague-Dawley albino rat model assessed as minimal motor impairment at 100 mg/kg, ip after 2 hrs by rotarod test; format: toxicity, organism-based; set-up: dose 100 mg/kg, route intraperitoneal; settings: in vivo
Mus musculus [10] = assay: Neurotoxicity in albino CF1 mouse assessed as minimal motor impairment at 30 mg/kg, ip after 4 hrs by rotarod test; format: toxicity, organism-based; set-up: dose 30 mg/kg, route intraperitoneal; settings: in vivo; in short: as §2
Mus musculus [11] = assay: Anticonvulsant activity in albino CF1 mouse assessed as protection against subcutaneous metrazol-induced seizures at 100 mg/kg, ip after 0.5 hrs; format: functional, organism-based; set-up: dose 100 mg/kg; in short: as §2
Rattus norvegicus [12] = assay: Anticonvulsant activity in Sprague-Dawley albino rat assessed as protection against maximal electroshock-induced seizures at 30 mg/kg, po after 4 hrs; format: functional, organism-based; set-up: dose 30 mg/kg
In short: (§3)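 Rats dosed orally. Anti-MES protection was scored as animals protected over animals tested at each time after dosing. Neurotoxicity was scored as motor impairment or sedation, as animals affected over animals tested.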

Mus musculus [13] = assay: Neurotoxicity in albino CF1 mouse assessed as minimal motor impairment at 100 mg/kg, ip after 0.5 hrs by rotarod test; format: toxicity, organism-based; set-up: dose 100 mg/kg, route intraperitoneal; settings: in vivo; in short: as §2
Rattus norvegicus [14] = assay: Neurotoxicity in pilocarpine-induced status epilepticus Sprague-Dawley albino rat model assessed as minimal motor impairment at 100 mg/kg, ip after 0.5 hrs by rotarod test; format: toxicity, organism-based; set-up: dose 100 mg/kg, route intraperitoneal; settings: in vivo
Mus musculus [15] = assay: Neurotoxicity in albino CF1 mouse assessed as minimal motor impairment at 30 mg/kg, ip after 0.5 hrs by rotarod test; format: toxicity, organism-based; set-up: dose 30 mg/kg, route intraperitoneal; settings: in vivo; in short: as §2
Mus musculus [16] = assay: Anticonvulsant activity in albino CF1 mouse assessed as protection against subcutaneous metrazol-induced seizures at 300 mg/kg, ip after 4 hrs; format: functional, organism-based; set-up: dose 300 mg/kg; in short: as §2
Rattus norvegicus [17] = assay: Neurotoxicity in pilocarpine-induced status epilepticus Sprague-Dawley albino rat model assessed as minimal motor impairment at 100 mg/kg, ip after 4 hrs by rotarod test; format: toxicity, organism-based; set-up: dose 100 mg/kg, route intraperitoneal; settings: in vivo
Rattus norvegicus [18] = assay: Anticonvulsant activity in Sprague-Dawley albino rat assessed as protection against maximal electroshock-induced seizures at 30 mg/kg, po after 30 mins; format: functional, organism-based; set-up: dose 30 mg/kg; in short: as §3
Rattus norvegicus [19] = assay: Neurotoxicity in pilocarpine-induced status epilepticus Sprague-Dawley albino rat model assessed as minimal motor impairment at 30 mg/kg, ip after 0.5 hrs by rotarod test; format: toxicity, organism-based; set-up: dose 30 mg/kg, route intraperitoneal; settings: in vivo; in short: as §1
Rattus norvegicus [20] = assay: Neurotoxicity in Sprague-Dawley albino rat assessed as minimal motor impairment at 30 mg/kg, po by rotarod test; format: toxicity, organism-based; set-up: dose 30 mg/kg, route oral; settings: in vivo; in short: as §3
Rattus norvegicus [21] = assay: Neurotoxicity in pilocarpine-induced status epilepticus Sprague-Dawley albino rat model assessed as minimal motor impairment at 30 mg/kg, ip after 4 hrs by rotarod test; format: toxicity, organism-based; set-up: dose 30 mg/kg, route intraperitoneal; settings: in vivo; in short: as §1
Mus musculus [22] = assay: Neurotoxicity in albino CF1 mouse assessed as minimal motor impairment at 300 mg/kg, ip after 4 hrs by rotarod test; format: toxicity, organism-based; set-up: dose 300 mg/kg, route intraperitoneal; settings: in vivo; in short: as §2
Mus musculus [23] = assay: Anticonvulsant activity in albino CF1 mouse assessed as protection against subcutaneous metrazol-induced seizures at 100 mg/kg, ip after 4 hrs; format: functional, organism-based; set-up: dose 100 mg/kg; in short: as §2
Rattus norvegicus [24] = assay: Neurotoxicity in pilocarpine-induced status epilepticus Sprague-Dawley albino rat model assessed as minimal motor impairment at 30 mg/kg, ip after 2 hrs by rotarod test; format: toxicity, organism-based; set-up: dose 30 mg/kg, route intraperitoneal; settings: in vivo; in short: as §1
Rattus norvegicus [25] = assay: Neurotoxicity in pilocarpine-induced status epilepticus Sprague-Dawley albino rat model assessed as minimal motor impairment at 300 mg/kg, ip after 1 hr by rotarod test; format: toxicity, organism-based; set-up: dose 300 mg/kg, route intraperitoneal; settings: in vivo; in short: as §1
Rattus norvegicus [26] = assay: Neurotoxicity in pilocarpine-induced status epilepticus Sprague-Dawley albino rat model assessed as minimal motor impairment at 300 mg/kg, ip after 4 hrs by rotarod test; format: toxicity, organism-based; set-up: dose 300 mg/kg, route intraperitoneal; settings: in vivo; in short: as §1
Rattus norvegicus [27] = assay: Anticonvulsant activity in Sprague-Dawley albino rat assessed as protection against maximal electroshock-induced seizures at 30 mg/kg, po after 15 mins; format: functional, organism-based; set-up: dose 30 mg/kg; in short: as §3
Rattus norvegicus [28] = assay: Neurotoxicity in pilocarpine-induced status epilepticus Sprague-Dawley albino rat model assessed as minimal motor impairment at 30 mg/kg, ip after 1 hr by rotarod test; format: toxicity, organism-based; set-up: dose 30 mg/kg, route intraperitoneal; settings: in vivo; in short: as §1
Mus musculus [29] = assay: Neurotoxicity in albino CF1 mouse assessed as minimal motor impairment at 100 mg/kg, ip after 4 hrs by rotarod test; format: toxicity, organism-based; set-up: dose 100 mg/kg, route intraperitoneal; settings: in vivo; in short: as §2
Mus musculus [30] = assay: Anticonvulsant activity in albino CF1 mouse assessed as protection against subcutaneous metrazol-induced seizures at 30 mg/kg, ip after 0.5 hrs; format: functional, organism-based; set-up: dose 30 mg/kg; in short: as §2
Mus musculus [31] = assay: Anticonvulsant activity in albino CF1 mouse assessed as protection against subcutaneous metrazol-induced seizures at 30 mg/kg, ip after 4 hrs; format: functional, organism-based; set-up: dose 30 mg/kg; in short: as §2
Mus musculus [32] = assay: Anticonvulsant activity in albino CF1 mouse assessed as protection against subcutaneous metrazol-induced seizures at 300 mg/kg, ip after 0.5 hrs; format: functional, organism-based; set-up: dose 300 mg/kg; in short: as §2
Mus musculus [33] = assay: Anticonvulsant activity in albino CF1 mouse assessed as protection against maximal electroshock-induced seizures at 100 mg/kg, ip after 4 hrs; format: functional, organism-based; set-up: dose 100 mg/kg; in short: as §2
Rattus norvegicus [34] = assay: Anticonvulsant activity in Sprague-Dawley albino rat assessed as protection against maximal electroshock-induced seizures at 30 mg/kg, po after 2 hrs; format: functional, organism-based; set-up: dose 30 mg/kg; in short: as §3
Rattus norvegicus [35] = assay: Neurotoxicity in pilocarpine-induced status epilepticus Sprague-Dawley albino rat model assessed as minimal motor impairment at 300 mg/kg, ip after 0.5 hrs by rotarod test; format: toxicity, organism-based; set-up: dose 300 mg/kg, route intraperitoneal; settings: in vivo; in short: as §1
Mus musculus [36] = assay: Anticonvulsant activity in albino CF1 mouse assessed as protection against maximal electroshock-induced seizures at 300 mg/kg, ip after 4 hrs; format: functional, organism-based; set-up: dose 300 mg/kg; in short: as §2
Rattus norvegicus [37] = assay: Neurotoxicity in pilocarpine-induced status epilepticus Sprague-Dawley albino rat model assessed as minimal motor impairment at 30 mg/kg, ip after 0.25 hr by rotarod test; format: toxicity, organism-based; set-up: dose 30 mg/kg, route intraperitoneal; settings: in vivo; in short: as §1
Mus musculus [38] = assay: Neurotoxicity in albino CF1 mouse assessed as minimal motor impairment at 300 mg/kg, ip after 0.5 hrs by rotarod test; format: toxicity, organism-based; set-up: dose 300 mg/kg, route intraperitoneal; settings: in vivo; in short: as §2
Rattus norvegicus [39] = assay: Anticonvulsant activity in Sprague-Dawley albino rat assessed as protection against pilocarpine-induced status epilepticus at 200 mg/kg, ip; format: functional, organism-based; set-up: dose 200 mg/kg
In short: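 Pilocarpine status epilepticus model in rats. Number and severity of convulsive seizures were observed behaviourally.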

SMILES	Activity (Rattus norvegicus [1])	Activity (Rattus norvegicus [2])	Activity (Rattus norvegicus [3])	Activity (Mus musculus [5])	Activity (Mus musculus [6])	Activity (Mus musculus [7])	Activity (Rattus norvegicus [8])	Activity (Rattus norvegicus [9])	Activity (Mus musculus [10])	Activity (Mus musculus [11])	Activity (Mus musculus [13])	Activity (Rattus norvegicus [14])	Activity (Mus musculus [15])	Activity (Mus musculus [16])	Activity (Rattus norvegicus [17])	Activity (Mus musculus [22])	Activity (Mus musculus [23])	Activity (Rattus norvegicus [26])	Activity (Mus musculus [29])	Activity (Mus musculus [30])	further results
CC1(C)C(COC(N)=O)C1(C)C	Toxic	Toxic	Toxic	inactive	inactive	Active	Toxic	Non-toxic	Non-toxic	inactive	Non-toxic	Toxic	Non-toxic	inactive	Non-toxic	Non-toxic	inactive	Non-toxic	Non-toxic	inactive	Activity (Rattus norvegicus [4]): inactive; Activity (Rattus norvegicus [12]): inactive; Activity (Rattus norvegicus [18]): inactive; Activity (Rattus norvegicus [19]): Non-toxic; Activity (Rattus norvegicus [20]): Non-toxic; Activity (Rattus norvegicus [21]): Non-toxic; Activity (Rattus norvegicus [24]): Non-toxic; Activity (Rattus norvegicus [25]): Toxic; Activity (Rattus norvegicus [27]): inactive; Activity (Rattus norvegicus [28]): Non-toxic; Activity (Mus musculus [31]): inactive; Activity (Mus musculus [32]): Active; Activity (Mus musculus [33]): inactive; Activity (Rattus norvegicus [34]): inactive; Activity (Rattus norvegicus [35]): Toxic; Activity (Mus musculus [36]): inactive; Activity (Rattus norvegicus [37]): Non-toxic; Activity (Mus musculus [38]): Toxic
CC(C)C(C)COC(N)=O (racemic)	Non-toxic	Toxic	Non-toxic	inactive	inactive	Active	Non-toxic	Non-toxic	Non-toxic	inactive	Non-toxic	Non-toxic	Non-toxic	inactive	Non-toxic	Non-toxic	inactive	Non-toxic	Non-toxic	inactive	Activity (Rattus norvegicus [39]): Active; Activity (Mus musculus [31]): inactive; Activity (Mus musculus [32]): Active; Activity (Mus musculus [33]): inactive; Activity (Rattus norvegicus [35]): Toxic; Activity (Mus musculus [36]): inactive; Activity (Mus musculus [38]): Toxic
